Laboratory results as given in ChEMBL document CHEMBL1149147, “NR2B-selective N-methyl-D-aspartate antagonists: synthesis and evaluation of 5-substituted benzimidazoles” (J Med Chem, 2004).

Assays:
[1] = biological target: T1, Adrenergic receptor alpha-1 (Rattus norvegicus, UniProt P15823+P23944+P43140); test: In vitro inhibitory activity against alpha-1 adrenergic receptor binding to rat brain membranes; parameters: species or system Membrane
T1 sequence (P15823 whole entry): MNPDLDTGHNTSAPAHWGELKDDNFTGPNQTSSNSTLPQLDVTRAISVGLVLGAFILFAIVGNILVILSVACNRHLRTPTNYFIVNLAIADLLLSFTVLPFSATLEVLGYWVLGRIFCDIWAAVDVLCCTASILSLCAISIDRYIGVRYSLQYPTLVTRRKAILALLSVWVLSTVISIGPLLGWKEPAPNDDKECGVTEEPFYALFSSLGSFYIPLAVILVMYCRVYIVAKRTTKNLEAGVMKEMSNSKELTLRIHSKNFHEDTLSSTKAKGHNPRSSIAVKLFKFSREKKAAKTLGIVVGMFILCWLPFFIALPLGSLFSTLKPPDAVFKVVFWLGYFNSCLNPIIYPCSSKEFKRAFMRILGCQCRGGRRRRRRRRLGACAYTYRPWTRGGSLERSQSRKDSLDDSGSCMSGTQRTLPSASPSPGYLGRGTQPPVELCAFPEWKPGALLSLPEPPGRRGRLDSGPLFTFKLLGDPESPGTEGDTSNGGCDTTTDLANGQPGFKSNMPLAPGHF
T1 sequence (P23944 whole entry): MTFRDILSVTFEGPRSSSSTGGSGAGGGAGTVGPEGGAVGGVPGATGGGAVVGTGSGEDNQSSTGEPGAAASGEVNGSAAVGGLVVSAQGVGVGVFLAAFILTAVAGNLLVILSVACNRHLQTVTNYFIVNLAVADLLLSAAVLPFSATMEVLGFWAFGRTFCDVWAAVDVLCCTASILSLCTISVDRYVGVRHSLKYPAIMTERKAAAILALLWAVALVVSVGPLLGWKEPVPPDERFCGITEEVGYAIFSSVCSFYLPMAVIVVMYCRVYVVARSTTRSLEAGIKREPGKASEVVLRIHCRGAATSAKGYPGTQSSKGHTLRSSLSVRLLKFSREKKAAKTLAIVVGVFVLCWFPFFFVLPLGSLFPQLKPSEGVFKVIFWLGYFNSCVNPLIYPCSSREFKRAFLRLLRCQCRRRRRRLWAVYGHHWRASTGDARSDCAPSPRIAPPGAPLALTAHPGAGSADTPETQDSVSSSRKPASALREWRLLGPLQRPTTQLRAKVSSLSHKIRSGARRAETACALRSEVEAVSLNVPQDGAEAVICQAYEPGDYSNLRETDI
T1 sequence (P43140 whole entry): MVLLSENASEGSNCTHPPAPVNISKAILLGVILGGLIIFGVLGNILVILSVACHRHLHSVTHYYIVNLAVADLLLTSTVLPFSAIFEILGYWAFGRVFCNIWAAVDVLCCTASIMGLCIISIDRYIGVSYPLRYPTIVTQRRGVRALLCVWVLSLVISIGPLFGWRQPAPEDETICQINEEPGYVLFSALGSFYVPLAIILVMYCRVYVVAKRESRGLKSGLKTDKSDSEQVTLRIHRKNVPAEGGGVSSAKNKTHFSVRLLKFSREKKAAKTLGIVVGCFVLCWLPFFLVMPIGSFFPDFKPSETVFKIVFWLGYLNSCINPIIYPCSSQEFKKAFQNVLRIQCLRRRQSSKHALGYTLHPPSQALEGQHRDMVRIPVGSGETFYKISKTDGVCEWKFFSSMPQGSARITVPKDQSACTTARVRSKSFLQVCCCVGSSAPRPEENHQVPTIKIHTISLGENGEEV
Method in brief: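 Competition binding to α1-adrenergic receptors on membranes prepared from rat brain, using the prazosin binding assay. IC50 is the geometric mean of at least 4 determinations.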

[2] = biological target: Voltage-gated inwardly rectifying potassium channel KCNH2 (Homo sapiens, UniProt Q12809); test: In vitro inhibition of MK-499 binding to hERG in HEK293 cells; format: cell-based; settings: read-out: IP
Sequence of Voltage-gated inwardly rectifying potassium channel KCNH2 (Q12809 whole entry): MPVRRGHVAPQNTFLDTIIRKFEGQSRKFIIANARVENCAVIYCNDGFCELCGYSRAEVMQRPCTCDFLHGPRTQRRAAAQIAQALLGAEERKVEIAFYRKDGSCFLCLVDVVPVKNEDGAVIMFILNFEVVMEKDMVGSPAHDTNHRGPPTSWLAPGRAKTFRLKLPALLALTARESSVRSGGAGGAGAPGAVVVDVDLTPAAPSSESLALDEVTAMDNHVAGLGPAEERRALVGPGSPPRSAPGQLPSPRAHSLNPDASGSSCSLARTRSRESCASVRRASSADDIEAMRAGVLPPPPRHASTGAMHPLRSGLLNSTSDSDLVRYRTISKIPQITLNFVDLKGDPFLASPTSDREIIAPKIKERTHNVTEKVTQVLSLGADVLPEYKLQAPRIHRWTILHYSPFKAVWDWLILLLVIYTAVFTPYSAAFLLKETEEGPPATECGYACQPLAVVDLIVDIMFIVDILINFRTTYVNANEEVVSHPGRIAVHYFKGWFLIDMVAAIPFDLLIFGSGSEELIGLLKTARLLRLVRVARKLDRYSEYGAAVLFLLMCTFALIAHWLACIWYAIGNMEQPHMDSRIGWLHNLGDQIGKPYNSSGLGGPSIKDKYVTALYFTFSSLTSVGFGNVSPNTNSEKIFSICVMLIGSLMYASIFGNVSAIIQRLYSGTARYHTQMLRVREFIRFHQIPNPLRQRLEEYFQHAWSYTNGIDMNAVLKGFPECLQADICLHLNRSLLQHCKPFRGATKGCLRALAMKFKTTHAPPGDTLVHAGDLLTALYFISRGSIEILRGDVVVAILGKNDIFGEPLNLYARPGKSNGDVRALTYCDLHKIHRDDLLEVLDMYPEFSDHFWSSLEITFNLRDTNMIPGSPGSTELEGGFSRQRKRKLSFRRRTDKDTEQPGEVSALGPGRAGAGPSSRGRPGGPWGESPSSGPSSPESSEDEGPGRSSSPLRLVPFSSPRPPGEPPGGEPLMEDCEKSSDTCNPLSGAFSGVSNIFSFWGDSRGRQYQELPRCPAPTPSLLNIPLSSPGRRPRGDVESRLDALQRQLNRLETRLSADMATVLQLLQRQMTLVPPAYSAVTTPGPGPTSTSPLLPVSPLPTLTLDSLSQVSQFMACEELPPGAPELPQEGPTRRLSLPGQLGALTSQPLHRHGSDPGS

[3] = biological target: T2, Glutamate NMDA receptor; GRIN1/GRIN2B (Homo sapiens, UniProt Q05586+Q13224); test: In vitro inhibition of Glu/Gly stimulated [Ca2+] influx in LtK-cells expressing the hNR1a/NR2B receptor; format: functional
T2 sequence (Q13224 whole entry, other chains not shown): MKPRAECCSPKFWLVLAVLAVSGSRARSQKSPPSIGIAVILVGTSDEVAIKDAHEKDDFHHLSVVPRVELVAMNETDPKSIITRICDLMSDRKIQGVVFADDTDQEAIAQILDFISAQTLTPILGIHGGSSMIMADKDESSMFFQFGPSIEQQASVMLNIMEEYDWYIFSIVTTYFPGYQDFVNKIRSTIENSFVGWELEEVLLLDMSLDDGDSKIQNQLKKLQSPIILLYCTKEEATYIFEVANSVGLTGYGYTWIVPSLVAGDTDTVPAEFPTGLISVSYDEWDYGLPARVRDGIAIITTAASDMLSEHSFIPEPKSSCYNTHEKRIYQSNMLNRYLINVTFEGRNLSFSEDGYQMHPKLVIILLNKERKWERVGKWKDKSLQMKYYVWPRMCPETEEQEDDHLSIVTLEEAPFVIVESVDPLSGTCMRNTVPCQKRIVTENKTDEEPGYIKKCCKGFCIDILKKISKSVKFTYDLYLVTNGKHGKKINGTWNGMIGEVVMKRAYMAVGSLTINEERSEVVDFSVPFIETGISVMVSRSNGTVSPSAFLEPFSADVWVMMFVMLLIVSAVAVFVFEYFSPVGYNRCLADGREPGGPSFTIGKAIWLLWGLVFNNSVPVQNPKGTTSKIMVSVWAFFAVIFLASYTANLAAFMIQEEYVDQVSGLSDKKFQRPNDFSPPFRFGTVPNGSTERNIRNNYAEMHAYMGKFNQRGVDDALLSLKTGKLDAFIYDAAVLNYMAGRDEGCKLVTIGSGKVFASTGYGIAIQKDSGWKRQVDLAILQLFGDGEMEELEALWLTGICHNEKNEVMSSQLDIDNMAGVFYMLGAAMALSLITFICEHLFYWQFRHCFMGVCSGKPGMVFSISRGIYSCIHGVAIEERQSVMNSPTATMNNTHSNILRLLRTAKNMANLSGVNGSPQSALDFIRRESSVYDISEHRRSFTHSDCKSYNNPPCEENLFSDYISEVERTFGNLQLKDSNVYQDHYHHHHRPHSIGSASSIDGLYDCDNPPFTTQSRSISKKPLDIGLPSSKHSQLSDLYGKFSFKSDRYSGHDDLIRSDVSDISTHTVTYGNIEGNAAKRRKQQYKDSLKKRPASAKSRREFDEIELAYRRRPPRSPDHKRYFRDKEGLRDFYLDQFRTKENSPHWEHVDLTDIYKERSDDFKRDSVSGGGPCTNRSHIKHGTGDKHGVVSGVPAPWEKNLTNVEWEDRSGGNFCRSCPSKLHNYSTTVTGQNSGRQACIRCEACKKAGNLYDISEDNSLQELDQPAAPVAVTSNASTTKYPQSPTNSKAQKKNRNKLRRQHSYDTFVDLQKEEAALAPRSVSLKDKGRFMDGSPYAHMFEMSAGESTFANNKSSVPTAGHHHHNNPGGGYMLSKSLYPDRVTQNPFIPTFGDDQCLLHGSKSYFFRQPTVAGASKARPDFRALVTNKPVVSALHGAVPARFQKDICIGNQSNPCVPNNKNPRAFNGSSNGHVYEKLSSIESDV
Method in brief: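 Fluorescence readout of Ca2+ flux stimulated by glutamate/glycine in Ltk- cells stably expressing human NR1a/NR2B, measured as inhibition. IC50 is the geometric mean of at least n = 4, with 2×SEGM given.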

[4] = biological target: T2, Glutamate NMDA receptor; GRIN1/GRIN2B; test: Compound was evaluated for in vitro inhibition of [3H][(E)-N-(2-methoxybenzyl)cinnamamidine binding to human NR1a/NR2B receptors expressed in LtK-cells; format: cell-based
[5] = Oral bioavailability in rat; format: ADME, organism-based; settings: in vivo
Method in brief: (§1)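 Conscious male Sprague-Dawley rats (n = 3–4) given single doses: 2 mg/kg iv in 100% DMSO, or 10 mg/kg po by gavage in 1% methylcellulose. Plasma was sampled at multiple times up to 24 h. Interanimal variability was below 20%.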

[6] = Oral bioavailability in dog (mongrel); format: ADME, organism-based, Canis lupus familiaris; settings: in vivo
Method in brief: (§2)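 Single doses in dogs (n = 2): 1 mg/kg iv in 100% DMSO, or 3 mg/kg po gavaged in 1% methylcellulose suspension. Plasma was sampled at multiple time points up to 24 h. Interanimal variability was below 20%.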

[7] = Plasma clearance (in vivo) in mongrel dogs was determined; format: ADME, organism-based, Canis lupus familiaris; settings: dog; method in brief: as §2
[8] = Plasma clearance (in vivo) in rats was determined; format: ADME, organism-based; settings: rat; method in brief: as §1
[9] = Half-life in mongrel dogs was determined; format: ADME, organism-based, Canis lupus familiaris; settings: dog, in vivo; method in brief: as §2
Rattus norvegicus [10] = test: Compound was evaluated in vivo for carrageenan induced mechanical hyperalgesia in rats, intravenously; format: functional
Method in brief: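 Male Sprague-Dawley rats (100–120 g) received 4.5 mg carrageenan in 0.15 mL saline intraplantar, or saline. Agent was given iv in 50% PEG-200/D5W (n = 6/dose) 15 min before the paw pressure read at 3 h. Threshold was taken as vocalization on an algometer.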

[11] = Half-life in rats was determined; format: ADME, organism-based; settings: rat, in vivo; method in brief: as §1
Rattus norvegicus [12] = test: Compound was evaluated in vivo for carrageenan induced mechanical hyperalgesia in rats, perorally; format: functional
Method in brief: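 Male Sprague-Dawley rats (100–120 g) received 4.5 mg carrageenan intraplantar, with a 3 h post-injection paw pressure (vocalization) threshold. Agent was gavaged in 1% methylcellulose suspension (n = 8/dose) 1 h before the reading. Response is expressed as % of carrageenan hyperalgesia; the highest oral dose was 30 mg/kg, one determination.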

| Compound | IC50 [1] [nM] | IC50 [2] [nM] | IC50 [3] [nM] | Ki [4] [nM] | bioavailability [5] [%] | bioavailability [6] [%] | clearance [7] [mL/min/kg] | clearance [8] [mL/min/kg] | half-life [9] [h] | Activity (Rattus norvegicus [10]) [mg/kg] | half-life [11] [h] | Activity (Rattus norvegicus [12]) [mg/kg] |
| --- | --- | --- | --- | --- | --- | --- | --- | --- | --- | --- | --- | --- |
| Oc1ccc2[nH]c(CN3CCC(Cc4cccc(F)c4)CC3)nc2c1 | 520 | 2100 | 44 | 4.2 |  |  |  |  |  |  |  |  |
| Nc1ccc2[nH]c(Cc3ccc(Oc4ccccc4)cc3)nc2c1 | 2600 | 120 | 78 | 180 |  |  |  |  |  |  |  |  |
| c1ccc(Oc2ccc(Cc3nc4ccccc4[nH]3)cc2)cc1 | 4200 | 2000 | 200 | 260 |  |  |  |  |  |  |  |  |
| CC(C)S(=O)(=O)Nc1ccc2[nH]c(Cc3ccc(Oc4ccccc4)cc3)nc2c1 | 3100 |  | 14 | 15 |  |  |  |  |  |  |  |  |
| CCS(=O)(=O)Nc1ccc2[nH]c(Cc3ccc(Oc4ccccc4)cc3)nc2c1 | 2800 | 1600 | 2.1 | 3 |  |  |  |  |  |  |  |  |
| Oc1cccc2[nH]c(Cc3ccc(Oc4ccccc4)cc3)nc12 | 5500 | 860 | 150 | 140 |  |  |  |  |  |  |  |  |
| Oc1ccc2[nH]c(CN3CCC(Cc4ccccc4)CC3)nc2c1 | 670 | 2600 | 8.2 |  | 20 | 90 | 0.6 | 22.8 | 6.7 | 3.3 | > 8 |  |
| N#Cc1ccc2[nH]c(Cc3ccc(Oc4ccccc4)cc3)nc2c1 | 3400 | 1100 | 800 | 790 |  |  |  |  |  |  |  |  |
| COc1ccc2[nH]c(Cc3ccc(Oc4ccccc4)cc3)nc2c1 | 530 |  | 9200 | 8400 |  |  |  |  |  |  |  |  |
| CN(c1ccc2[nH]c(Cc3ccc(Oc4ccccc4)cc3)nc2c1)S(C)(=O)=O | 2000 | 640 | 25 | 470 |  |  |  |  |  |  |  |  |
| CC(C)S(=O)(=O)Nc1ccc2[nH]c(CN3CCC(Cc4ccccc4)CC3)nc2c1 | 570 |  | 300 | 240 |  |  |  |  |  |  |  |  |
| Oc1ccc2[nH]c(CN3CCC(Cc4ccc(F)cc4)CC3)nc2c1 | 620 | 500 | 12 | 1.1 |  |  |  |  |  |  |  |  |
| c1ccc(CC2CCN(Cc3nc4ccccc4[nH]3)CC2)cc1 | 2800 | 1400 | 710 | 420 |  |  |  |  |  |  |  |  |
| CC(=O)Nc1ccc2[nH]c(Cc3ccc(Oc4ccccc4)cc3)nc2c1 | 20000 | 2600 | 42 | 93 |  |  |  |  |  |  |  |  |
| Oc1ccc2[nH]c(Cc3ccc(Oc4ccccc4)cc3)nc2c1 | 200 | 720 | 9.2 | 3.2 |  |  |  |  |  |  |  |  |
| CCCS(=O)(=O)Nc1ccc2[nH]c(Cc3ccc(Oc4ccccc4)cc3)nc2c1 | 4800 | 400 | 19 | 21 |  |  |  |  |  |  |  |  |
| O=[N+]([O-])c1ccc2[nH]c(Cc3ccc(Oc4ccccc4)cc3)nc2c1 | 1200 | 770 | 6600 |  |  |  |  |  |  |  |  |  |
| O=S(=O)(Nc1ccc2[nH]c(Cc3ccc(Oc4ccccc4)cc3)nc2c1)c1ccccc1 | 14000 | 680 | 49 | 17 |  |  |  |  |  |  |  |  |
| CS(=O)(=O)Nc1ccc2[nH]c(Cc3ccc(Oc4ccccc4)cc3)nc2c1 | 4000 | 120 | 0.72 | 0.68 | 97 |  |  | 8.3 |  |  | 1.97 | >30 |
| Oc1ccc2[nH]c(CN3CCC(Cc4ccccc4F)CC3)nc2c1 | 730 | 2900 | 9.7 | 0.85 | 6.4 | 87 | 0.6 | 12.3 | 6.5 | <3 | 1 |  |
| CS(=O)(=O)Nc1ccc2nc(CN3CCC(Cc4ccccc4)CC3)[nH]c2c1 | 1500 | 340 | 1.9 | 0.99 |  |  |  |  |  |  |  |  |
| Cc1ccc(CC2CCN(Cc3nc4cc(O)ccc4[nH]3)CC2)cc1 | 830 | 390 | 5.7 | 0.4 |  |  |  |  |  |  |  |  |
| Oc1ccc2[nH]c(CN3CCC(Cc4c(F)cccc4F)CC3)nc2c1 | 2600 | 3000 | 21 | 0.82 |  |  |  |  |  |  |  |  |
